# From PubChem BioAssay
# This is a sample that favours compounds with a hit; in the whole collection about 2.1% have one here.
# PGC1a acetyl inh – modulators of PGC1a acetylation | U2OS PGC1a acetylation, AlphaScreen anti-acetyl-lysine; with virally co-expressed GCN5 acetyltransferase | inhibition, % at 15.6 µM | 0.17% of 350,000 active | AID 651687;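 active means every replicate shows inhibition of at least 40%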;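 further: 0% = neutral control wells and 100% = positive control wells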
# PAX8 inh HTS – lowers PAX8-driven luciferase in RMG-I cells. inhibition, % at 12.6 µM. AID 652154. 1.2% of 360,000 active. RMG-I TPO-luciferase reporter, SteadyGlo, 24 h;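 active means mean replicate inhibition at least 60% with every replicate also reaching 60%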;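 further: luciferase light reporting Pax8 driven TPO promoter activity; plate controls were median of neutral control wells for no effect and mitoxantrone controls for full effect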
# Xi reactivation – reactivates the inactive X chromosome in mouse fibroblasts. 0.055% of 360,000 active. XiGFP mouse fibroblasts, % GFP-positive cells imaging, 3 d; cells co-treated with 5-aza-dC sensitizer; scaled so ellipticine positive control = 100%. activation, % at 7.58 µM;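 active means mean normalized replicate activation at least 10% and every replicate at or above 10%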;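 further: 0% = median of on-plate neutral control wells and 100% = ellipticine 6 µM median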
#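 System: XiGFP fibroblasts, SV40-immortalized. Medium: DMEM plus 5-aza-dC sensitizer. Doses: single point. Timing: 3 d treatment, 15 min room-temperature fixation. Control set: ellipticine 6 µM.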
# AF4-AF9 inh – MLL-AF4/AF9 protein interaction inhibition | inhibition, % at 10 µM | AlphaScreen, biotin-AF4 peptide binding to FLAG-AF9 | 0.47% of 350,000 active | AID 651704 | P42568;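 active means every replicate reaching a set inhibition limit, whatever the replicate mean, cut at about 25% in these data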;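 further: 0% = plate neutral control median and 100% = total signal loss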
# Target sequence (P42568 whole entry, looked up): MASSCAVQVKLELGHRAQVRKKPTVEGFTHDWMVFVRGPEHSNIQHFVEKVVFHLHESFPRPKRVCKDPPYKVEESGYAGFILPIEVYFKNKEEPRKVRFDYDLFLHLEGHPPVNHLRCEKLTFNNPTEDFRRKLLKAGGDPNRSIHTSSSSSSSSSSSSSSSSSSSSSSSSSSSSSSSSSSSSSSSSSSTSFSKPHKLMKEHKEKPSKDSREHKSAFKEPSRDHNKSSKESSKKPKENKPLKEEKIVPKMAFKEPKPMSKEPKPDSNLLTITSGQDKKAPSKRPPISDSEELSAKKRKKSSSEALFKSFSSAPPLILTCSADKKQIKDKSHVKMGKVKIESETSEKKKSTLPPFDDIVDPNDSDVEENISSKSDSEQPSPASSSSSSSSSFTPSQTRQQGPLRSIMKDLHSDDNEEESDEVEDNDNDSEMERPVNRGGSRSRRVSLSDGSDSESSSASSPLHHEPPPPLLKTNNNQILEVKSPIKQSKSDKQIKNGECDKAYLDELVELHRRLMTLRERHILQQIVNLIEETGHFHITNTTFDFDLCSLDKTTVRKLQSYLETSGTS
# EWS-Fli inh – EWS/Fli transcriptional activity inhibition; inhibition, % at 12.6 µM; A673 NR0B1-luciferase reporter, viability-normalised; 0.67% of 350,000 active;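 active means mean inhibition of at least 50% after viability correction, with every replicate also passing that limit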;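 further: firefly luciferase signal divided by Alamar Blue viability fluorescence both relative to DMSO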
# INS-1E GSIS act – GLuc luminescence reporter in INS-1E cells, primary screen for activators of glucose-dependent secretion of insulin | INS-1E GLuc reporter insulin secretion, 2-3 h | activation, % at 16.6 µM | 0.61% of 370,000 active;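 active means lowest replicate activation of at least 40%, so every replicate reaches that level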;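 further: 0% = median of neutral control wells and 100% = median of IBMX positive control wells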
# Starred values were filed as active, the others as inactive; . = no result given; ! = not confirmed by another sample.
SMILES,PGC1a acetyl inh,PAX8 inh HTS,Xi reactivation,AF4-AF9 inh,EWS-Fli inh,INS-1E GSIS act
C=CCn1c(SCC(=O)c2[nH]c(C)c(C(C)=O)c2C)nnc1-c1ccncc1,11,.,.,.,.,.
Cc1nc2ccccc2c(=O)n1/N=C/c1ccco1,1,4,0,-1,-1,.
COc1cccc(S(=O)(=O)N2C[C@@H]3N[C@H](C2)C3c2ccc(-c3ccccc3OC)cc2)c1 (some centres undefined),-12,-9,0,2,-2,-25
N#C[C@@H]1[C@@H](c2ccc(-c3ccccc3F)cc2)[C@@H](CO)N1C(=O)C1CCC1,0,82*,0,-1,-2,6
COc1ccc(NC(=O)Nc2ccc3c(c2)CC(=O)N([C@H](C)CO)C[C@H](C)[C@@H](CN(C)S(=O)(=O)c2cccs2)O3)cc1,3,-4,1,1,-4,-12
Cc1ccc(C(=O)c2oc3ccc(Cl)cc3c2NC(=O)CN2CCN(C)CC2)cc1,-7,20,0,31*,17,12
OCc1nnc2c3ccccc3c(-c3ccccc3)nn12,-2,.,.,4,.,41*
C[C@@H]1CN([C@H](C)CO)C(=O)c2cc(NS(C)(=O)=O)ccc2O[C@@H](C)CCCCO[C@H]1CN(C)S(=O)(=O)c1ccc(F)cc1,5,-11,0,1,-6,-2
O=C(O)c1ccc(S(=O)(=O)NN=Cc2c[nH]c3ccccc23)cc1,.,34,0,-1,4,16
COCCNc1nc(Oc2cccc(F)c2)c2sccc2n1,5,-7,0,2,3,11
CNC(=O)C(=O)NCC1OCCCN1S(=O)(=O)c1ccc(F)cc1C (centres undefined),1,-23,0,-3,.,44*
CC1CCC(C(C)C)C(OC(=O)C[n+]2cc(-c3ccc(Cl)cc3)n3c2CCCCC3)C1 (centres undefined),-47,102*,0,9,49,111*
CC1Cc2ccccc2N1C(=S)NC(=O)c1cccc(Br)c1 (centres undefined),.,3,0,.,.,51*
CCc1nnc(NC(=O)CCS(=O)(=O)c2ccccc2)s1,-1,9,1,-9,-29,12
C[C@@H]1CCCCO[C@H](CN(C)S(=O)(=O)c2ccc(Cl)cc2)[C@H](C)CN([C@@H](C)CO)C(=O)c2cc(NC(=O)NC3CCCCC3)ccc2O1,-1,63*,2,0,6,2
Cc1ccc(-c2nnc(N3CCN(C(=O)CN4C(=O)c5ccccc5C4=O)CC3)c3ccccc23)cc1,-1,.,.,.,.,53*
COc1ccc(N2CC(C(=O)N/N=C/c3ccc(C)cc3)CC2=O)cc1 (centres undefined),3,20,1,-1,60*,-14
CC(C)CC#Cc1ccc2c(c1)O[C@H](CN(C)Cc1ccncc1)[C@@H](C)CN([C@@H](C)CO)S2(=O)=O,0,73*,-1,3,36,-1
O=[N+]([O-])c1ccc(CNc2ccc(Cl)cc2)s1,-6,11,0,30*,21,-2
CC(=O)Nc1ccc(NC(=O)C2CCN(S(=O)(=O)c3cccc4nonc34)CC2)cc1,-3,.,.,.,.,4
Cc1ccc(S(=O)(=O)Nc2ccc3c(c2)C(=O)N([C@H](C)CO)C[C@H](C)[C@H](CN(C)Cc2ccc(C(F)(F)F)cc2)OCCCC[C@H](C)O3)cc1,29,115*,0,-2,37,17
COc1ccccc1S(=O)(=O)N(C)C[C@H]1OCc2ccccc2-c2c(n(C)c3ccccc23)C(=O)N([C@H](C)CO)C[C@@H]1C,19,62*,-1,5,19,-16
COc1ccc(Nc2nc3ccccc3n3cnnc23)cc1Cl,.,-26,0,2,-17,6
O=C(COc1ccccc1-c1ccccc1)NCc1ccco1,-1,19,0,5,-11,0
CC(=NNc1nc2ccccc2o1)c1cc2ccccc2cn1,.,.,73*,0,27,0
SMILES,PGC1a acetyl inh,PAX8 inh HTS,Xi reactivation,AF4-AF9 inh,EWS-Fli inh,INS-1E GSIS act
O=C(Cc1cccnc1)N[C@H]1CC[C@H](CCn2cc(Cc3ccccc3)nn2)O[C@H]1CO,4,-8,0,-2,-7,-7
CCOC(=O)C1=C(C)N(c2ccccc2)C(=O)/C1=C\c1cccs1,-5,-9,0,.,.,88*
O=C(CC1CC1)N1[C@H](CO)[C@H](c2ccccc2)C12CN(Cc1cc(F)ccc1F)C2,-10,.,0,-2,4,-12
C[C@@H]1CN([C@H](C)CO)C(=O)CCCn2cc(nn2)CO[C@H]1CN(C)C(=O)Nc1ccc(N2CCN(C)CC2)cc1,10,-4,0,1,-1,17
OC[C@@H]1CC[C@@H]2O[C@H](CCc3ccc(C#CCc4ccccc4)cc3)[C@@H](n3cc(-c4ccccc4)nn3)C[C@@H]2O1,7,72*,.,.,20,.
C[C@H]1CCCCO[C@H](CN(C)C(=O)Nc2ccc(C(F)(F)F)cc2)[C@@H](C)CN([C@@H](C)CO)C(=O)c2cc(NC(=O)NC3CCCCC3)ccc2O1,12,50,0,-3,6,-4
Cc1ccc(S(=O)(=O)Nc2ccc(C(=O)NCCCn3ccnc3)cc2)cc1[N+](=O)[O-],.,-28,0,-3,1,44*
CN1CCN(CCCN2c3ccccc3Sc3ccc(C(F)(F)F)cc32)CC1,-21,-14,0,27*!,4,20
Cc1ccc(-c2cc(=O)c3cc(C)ccc3[nH]2)cc1,.,-1,0,.,59*,-14
Cc1ccc(NC(=O)NCCN2CCCCC2)cc1Cl,-10,-1,0,26*,-3,14
Clc1ccc(OCCn2ccnc2)c(Cl)c1,-2,.,.,.,.,49*
Cc1ccc(S(=O)(=O)N(C)C[C@@H]2Oc3c(NC(=O)Nc4ccc5c(c4)OCO5)cccc3C(=O)N([C@H](C)CO)C[C@@H]2C)cc1,3,-21,1,-2,1,4
Cc1cccc2nc(-c3ccco3)c(Nc3ccccc3)n12,0,10,0,2,4,41*
CN(C)C(=O)C[C@@H]1CC[C@@H]2[C@H](COC[C@H](O)CN2CC2CCOCC2)O1,1,3,0,-4,1,19
COc1cccc(CNC(=O)[C@@H]2[C@@H](CO)[C@@H]3Cn4c(ccc(-c5ccncc5)c4=O)[C@@H]3N2C)c1,.,.,0,0,3,-4
O=S(=O)(NCC1CCCO1)c1ccc(Cl)nc1 (centres undefined),7,-8,1,-8,7,44*
C=CCC[C@@H](Cc1ccc(F)cc1)C(=O)OC[C@H](Cc1c[nH]c2ccccc12)NC(=O)[C@H](CC=C)CC(=O)NCCO,5,27,0,6,7,-27
COc1ccc(C=C2C(=O)OC(C)(C)OC2=O)cc1OC,.,-27,0,2,-11,9
c1ccc(Sc2ccccn2)cc1,76*,-7,0,2,-2,.
CCC(=O)N[C@@H]1CC[C@@H](CC(=O)NCC2CC2)O[C@@H]1CO,7,.,0,-3,-1,5
CO[C@H]1CN(C)C(=O)c2ccc(NS(C)(=O)=O)cc2OC[C@H](C)N(Cc2cccnc2)C[C@@H]1C,-14,.,0,1,-9,-8
C[C@@H]1CCCCO[C@@H](CN(C)Cc2ccccc2)[C@@H](C)CN([C@@H](C)CO)C(=O)c2cc(NS(=O)(=O)c3ccccc3)ccc2O1,2,3,0,2,8,-9
